From the RNAGym collection of RNA variant scans (doi:10.1126/science.aae0568)
Variants at the floor of the assay were thinned out.

B1: tRNA (parent)
chain: GUUCCGUUGGCGUAAUGGUAACGCGUCUCCCUCCUAAGGAGAAGACUGCGGGUUCGAGUCCCGUACGGAACG

Variants of: B1
Test: yeast fitness relative to wild type (ratio to wild type); higher = fitter; tRNA-Arg(CCU), competitive growth, 37 C, YPD
Outline: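 The tRNA-Arg(CCU) gene variants were made by chemical synthesis with a 3% per-site mutation rate at 69 sites and inserted at the native genomic locus of Saccharomyces cerevisiae. After pooling, the strains were competed in YPD at 37°C for 24 hours in six parallel replicates. Gene amplicons from the start population and each end population were read by 100-nucleotide paired-end sequencing, and Darwinian fitness relative to wild type was taken from genotype frequency changes. Genotypes needed ≥ 100 starting reads, and estimates < 0.5 were set to 0.5.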

Variant | yeast fitness
C5U C27U G56A | 0.704
C5A C24U U35C | ≤ 0.5
C5G C34G U47A C62A G63A | ≤ 0.5
G6A U13A C30G C61U | 0.601
U3G A21G G38C C49U A69C | ≤ 0.5
C11A C46U C62A A65C | ≤ 0.5
C4G U19C G48C A69C | 0.602
U2C U8G A14G U32G U35A | ≤ 0.5
G9A A43G U59A | 0.535
C11G G17A A20U C33G G38C | ≤ 0.5
A14G U19C U59A | ≤ 0.5
G9A C29G A57G | ≤ 0.5
G17C C27U A36G | 0.714
U3G U35G A37U U47C G56C A69C | ≤ 0.5
A36G A43U G48C | 0.556
A20G U53G | 0.571
G18C C60G | ≤ 0.5
G52A C66A | 0.649
A21C C29A G52C | 0.566
A37U U47C G51C G63C | 0.507
G25A U26A C31U G38A A42G A43U G48C G68C | ≤ 0.5

Variant | yeast fitness
U13G G48A A65U | 0.654
G6U C27G | 0.545
C5A G18C G67C | 0.561
A15C U47G | 0.663
A14G C27A U54G G68C | ≤ 0.5
C34G A45U | 0.567
C4G G10U A20U C34G A37G C66U | ≤ 0.5
U3C C31G U32C G38C C46G G48C G68C | ≤ 0.5
G10A G17A U59G C62U | ≤ 0.5
G56C A57U | 0.562
G12A C29A A42U C46U C55A G56C | ≤ 0.5
C4A A42C C66G G68C | ≤ 0.5
U3C U19C A40G C46A | 0.74
C5U G17C C30G U59A | ≤ 0.5
C11A U32A C33U U47A | ≤ 0.5
C4U C34U U59A | ≤ 0.5
C5U U47A C49U A69U | ≤ 0.5
C4A A45U U47A | ≤ 0.5
C4A C5G C46G | ≤ 0.5
U2A G39A U47A C49U U54A | ≤ 0.5
A21U G48A A57U | 0.714

Variant | yeast fitness
G17A G23C U64A A65C G67A | ≤ 0.5
A14U C30U A42G | ≤ 0.5
U3C G17U C31A | ≤ 0.5
G6C C30U C61G | ≤ 0.5
G6A G41A | 0.822
A20G G67U | 0.965
C11A A57G C66U | ≤ 0.5
G17A C34U A42U G51C C66U | ≤ 0.5
G17A C27U U35C C61G | ≤ 0.5
C22U G44A | 0.865
G6A C31U A43U C55A | ≤ 0.5
A15G A20C C24G G41C C46A C62G | ≤ 0.5
C22U C27U C33A C60U C62G | 0.558
A15U C31U | 0.707
C4U U64A A70U | 0.66
U7C C27U A36C G56C G68A A70U | ≤ 0.5
C29U G51A G56A G63C | 0.528
G50A C66U | 0.783
U8C G17C C31A G68A | ≤ 0.5
U13G C62U | 0.92
G23A G38C | 0.599

Variant | yeast fitness
C5U C22G C29A A45U A70U | 0.539
G6A G10A C60G | ≤ 0.5
A20U C30G A69C | 0.597
C4A A36G G51C A65U | ≤ 0.5
G12A A37G U59C | ≤ 0.5
U3C A15C G17C C24A C31U U35C G68C | ≤ 0.5
G9A U26A U28C C55U G58A U59C | 0.555
C22G A43U U54C C62U | ≤ 0.5
U2G C46A | 0.808
A20G C60G A70C | 0.604
G10C A20U G41U A57U | ≤ 0.5
C27U G51C U59C G63A | ≤ 0.5
U7C A21U C22A | ≤ 0.5
U3A C24G C31U C62A | ≤ 0.5
C22U G56C C60A C62G | 0.523
C11A U53G | 0.577
G50A G56C | 0.635
C5U U26G A43C C62G G63A C66G A69G | 0.549
G12A C33G C46U G50C | 0.595
A37G A42C A65C A69C | 0.616
C27A G68A | 0.787
